In ChEMBL document CHEMBL1149392, “PTP-1B inhibitors: cyclopenta[d][1,2]-oxazine derivatives” (Bioorg Med Chem Lett, 2006) one finds IC50 data, which are given here for three molecules.

Assay [1] deals with T1, Tyrosine-protein phosphatase non-receptor type 1 (Homo sapiens, UniProt P18031).
T1 sequence (P18031 whole entry): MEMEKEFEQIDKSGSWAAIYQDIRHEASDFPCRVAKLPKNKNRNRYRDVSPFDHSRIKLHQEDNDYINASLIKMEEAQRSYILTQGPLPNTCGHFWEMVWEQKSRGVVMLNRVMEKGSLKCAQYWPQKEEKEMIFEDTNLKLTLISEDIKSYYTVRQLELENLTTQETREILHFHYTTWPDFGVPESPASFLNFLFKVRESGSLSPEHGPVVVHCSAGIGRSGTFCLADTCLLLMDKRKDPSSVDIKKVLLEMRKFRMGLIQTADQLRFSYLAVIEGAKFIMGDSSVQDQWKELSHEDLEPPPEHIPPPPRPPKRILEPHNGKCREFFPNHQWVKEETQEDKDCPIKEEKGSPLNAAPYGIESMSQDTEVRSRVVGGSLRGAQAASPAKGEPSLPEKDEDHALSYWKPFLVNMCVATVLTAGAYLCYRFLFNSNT
The assay can be described thus: Inhibitory activity against recombinant human PTP1B. An outline of the steps:
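Recombinant human PTP-1B (0.1 μg) incubated with 20 μM fluorescein diphosphate and compound in 30 mM Tris, 75 mM NaCl, 0.67 mM EDTA, 1 mM DTT, pH 8.0, for 1 h at room temperature. Product fluorescein monophosphate read by fluorescence (ex 485 nm, em 538 nm). IC50 reported.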

Assay [2] deals with T2, Receptor-type tyrosine-protein phosphatase C (Homo sapiens, UniProt P08575).
T2 sequence (P08575 whole entry): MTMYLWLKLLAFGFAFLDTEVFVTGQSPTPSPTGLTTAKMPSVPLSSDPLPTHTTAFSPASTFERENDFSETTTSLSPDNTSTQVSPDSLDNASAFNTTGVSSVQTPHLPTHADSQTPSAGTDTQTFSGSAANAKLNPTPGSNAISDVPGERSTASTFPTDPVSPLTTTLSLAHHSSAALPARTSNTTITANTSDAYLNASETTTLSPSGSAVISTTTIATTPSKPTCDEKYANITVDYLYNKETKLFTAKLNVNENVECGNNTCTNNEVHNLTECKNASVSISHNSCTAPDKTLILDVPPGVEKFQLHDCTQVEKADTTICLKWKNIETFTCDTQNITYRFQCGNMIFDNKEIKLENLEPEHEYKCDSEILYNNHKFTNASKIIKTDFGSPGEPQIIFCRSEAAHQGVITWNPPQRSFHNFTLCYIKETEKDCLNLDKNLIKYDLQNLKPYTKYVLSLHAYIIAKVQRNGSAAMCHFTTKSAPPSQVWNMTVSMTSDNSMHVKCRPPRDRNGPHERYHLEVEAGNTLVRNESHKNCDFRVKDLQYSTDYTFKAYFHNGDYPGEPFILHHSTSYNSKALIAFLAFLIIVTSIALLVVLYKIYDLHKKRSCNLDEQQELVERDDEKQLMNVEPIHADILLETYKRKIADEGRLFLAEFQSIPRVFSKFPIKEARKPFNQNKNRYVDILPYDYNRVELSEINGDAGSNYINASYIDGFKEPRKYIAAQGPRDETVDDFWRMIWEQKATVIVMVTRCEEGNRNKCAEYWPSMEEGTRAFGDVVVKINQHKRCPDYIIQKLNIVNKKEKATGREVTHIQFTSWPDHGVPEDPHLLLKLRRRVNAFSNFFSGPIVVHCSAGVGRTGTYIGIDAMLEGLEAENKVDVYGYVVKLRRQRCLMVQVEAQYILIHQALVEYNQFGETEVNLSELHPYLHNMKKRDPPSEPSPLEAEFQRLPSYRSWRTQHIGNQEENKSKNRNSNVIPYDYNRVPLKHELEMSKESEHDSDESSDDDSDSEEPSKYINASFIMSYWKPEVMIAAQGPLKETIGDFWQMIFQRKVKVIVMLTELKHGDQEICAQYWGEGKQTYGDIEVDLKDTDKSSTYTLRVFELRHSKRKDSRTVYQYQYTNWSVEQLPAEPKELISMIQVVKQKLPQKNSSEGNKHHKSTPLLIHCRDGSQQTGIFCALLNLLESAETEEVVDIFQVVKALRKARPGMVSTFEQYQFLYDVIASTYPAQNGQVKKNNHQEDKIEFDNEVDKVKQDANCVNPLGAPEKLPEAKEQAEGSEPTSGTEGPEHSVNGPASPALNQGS
Briefly: Inhibitory activity against CD45 phosphatase. The method in brief: (§1)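 Selectivity panel of nine phosphatases, each assayed with fluorescein diphosphate at the same concentration as in the PTP-1B assay (20 μM). IC50 values (μM) reported.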

Assay [3] addresses Receptor-type tyrosine-protein phosphatase F (Homo sapiens, UniProt P10586). Briefly: Inhibitory activity against LAR protein tyrosine phosphatase. An outline of the steps:
as §1

Assay [4] deals with Dual specificity protein phosphatase 3 (Homo sapiens, UniProt P51452). Briefly: Inhibitory activity against VH1-related phosphatase VHR. An outline of the steps:
as §1

The nature of assay [5]: Inhibitory activity against protein phosphatase type 2A. The method in brief: as §1

Sequence of Receptor-type tyrosine-protein phosphatase F (P10586 whole entry): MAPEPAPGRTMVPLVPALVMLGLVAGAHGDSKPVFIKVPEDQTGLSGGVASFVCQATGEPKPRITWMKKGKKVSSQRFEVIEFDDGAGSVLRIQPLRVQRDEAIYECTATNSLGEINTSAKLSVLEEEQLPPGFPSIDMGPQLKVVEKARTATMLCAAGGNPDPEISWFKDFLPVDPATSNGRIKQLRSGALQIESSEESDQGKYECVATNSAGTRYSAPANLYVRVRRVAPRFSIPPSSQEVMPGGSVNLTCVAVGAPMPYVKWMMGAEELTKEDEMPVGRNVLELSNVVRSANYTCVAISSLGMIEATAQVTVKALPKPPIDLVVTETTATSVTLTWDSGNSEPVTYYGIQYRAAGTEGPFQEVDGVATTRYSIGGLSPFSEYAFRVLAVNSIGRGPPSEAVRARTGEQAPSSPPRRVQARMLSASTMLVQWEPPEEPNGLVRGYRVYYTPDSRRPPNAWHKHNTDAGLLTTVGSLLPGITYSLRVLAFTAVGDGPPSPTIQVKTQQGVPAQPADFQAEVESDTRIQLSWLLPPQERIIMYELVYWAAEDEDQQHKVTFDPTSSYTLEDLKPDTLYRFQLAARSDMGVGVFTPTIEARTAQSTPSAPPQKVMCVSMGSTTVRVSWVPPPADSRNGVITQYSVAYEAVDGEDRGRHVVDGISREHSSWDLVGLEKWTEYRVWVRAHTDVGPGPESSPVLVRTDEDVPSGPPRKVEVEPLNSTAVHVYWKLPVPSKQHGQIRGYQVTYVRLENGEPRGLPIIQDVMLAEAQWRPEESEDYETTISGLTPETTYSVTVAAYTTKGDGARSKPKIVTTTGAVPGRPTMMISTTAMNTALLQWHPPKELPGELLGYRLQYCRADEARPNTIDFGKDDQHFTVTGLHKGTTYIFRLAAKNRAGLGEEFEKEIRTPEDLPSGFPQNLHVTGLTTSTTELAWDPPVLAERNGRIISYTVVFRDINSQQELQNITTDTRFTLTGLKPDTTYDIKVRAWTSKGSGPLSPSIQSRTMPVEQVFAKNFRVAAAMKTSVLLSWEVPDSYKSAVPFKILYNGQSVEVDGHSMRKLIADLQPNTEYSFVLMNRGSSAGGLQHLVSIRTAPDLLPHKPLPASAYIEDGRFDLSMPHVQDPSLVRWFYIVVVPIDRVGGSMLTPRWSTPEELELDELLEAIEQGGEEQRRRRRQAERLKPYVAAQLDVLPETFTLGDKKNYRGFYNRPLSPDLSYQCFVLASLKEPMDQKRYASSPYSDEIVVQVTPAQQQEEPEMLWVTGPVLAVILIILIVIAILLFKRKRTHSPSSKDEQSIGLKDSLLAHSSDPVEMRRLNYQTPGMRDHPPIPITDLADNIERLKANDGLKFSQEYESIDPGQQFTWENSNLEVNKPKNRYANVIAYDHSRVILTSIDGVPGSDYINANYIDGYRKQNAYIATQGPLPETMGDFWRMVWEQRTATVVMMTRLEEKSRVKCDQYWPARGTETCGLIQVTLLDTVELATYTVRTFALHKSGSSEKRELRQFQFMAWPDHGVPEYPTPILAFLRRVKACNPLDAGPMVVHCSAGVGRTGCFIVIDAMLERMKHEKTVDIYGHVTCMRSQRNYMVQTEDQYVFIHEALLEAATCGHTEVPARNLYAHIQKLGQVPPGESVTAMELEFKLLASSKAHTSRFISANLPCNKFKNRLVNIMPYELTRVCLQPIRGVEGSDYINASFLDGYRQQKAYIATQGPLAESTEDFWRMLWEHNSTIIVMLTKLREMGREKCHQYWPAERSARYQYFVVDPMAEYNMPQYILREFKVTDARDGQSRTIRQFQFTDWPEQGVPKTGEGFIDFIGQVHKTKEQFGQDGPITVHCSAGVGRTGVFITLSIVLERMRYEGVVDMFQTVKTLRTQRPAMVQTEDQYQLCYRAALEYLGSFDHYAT
Sequence of Dual specificity protein phosphatase 3 (P51452 whole entry): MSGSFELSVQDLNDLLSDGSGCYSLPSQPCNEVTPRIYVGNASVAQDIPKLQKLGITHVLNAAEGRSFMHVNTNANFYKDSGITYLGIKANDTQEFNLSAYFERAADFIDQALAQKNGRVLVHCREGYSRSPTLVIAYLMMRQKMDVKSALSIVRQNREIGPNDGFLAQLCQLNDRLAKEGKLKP

Take `NCc1ccc(C(=O)c2ccc3c(-c4ccc(OCC(=O)O)cc4)nocc2-3)cc1`: the results for the IC50 in assay [1], in assay [2] and in assay [3] were 2160 nM, 1230 nM and more than 10000 nM, respectively.

Regarding `CCCCCCCCCCCCCCc1ccc(C(=O)c2ccc3c(-c4ccc(OCC(=O)O)cc4)nocc2-3)cc1`, the figures for the IC50 in assay [1], in assay [2] and in assay [3] were 140 nM, 150 nM and 690 nM, respectively.

With `COc1ccc(C(=O)c2ccc3c(-c4ccc(OCC(=O)O)cc4)nocc2-3)cc1`, the IC50 (commonly the concentration that inhibits the measured activity by half) in assay [1] is 800 nM; in assay [4], 181000 nM; in assay [2] it was 28800 nM; in assay [3], 61700 nM; in assay [5] it was more than 10000 nM.
